Test [1] has as its target T1, NAD-dependent protein deacetylase sirtuin-2 (Homo sapiens) (UniProt Q8IXJ6).
T1 sequence (whole entry): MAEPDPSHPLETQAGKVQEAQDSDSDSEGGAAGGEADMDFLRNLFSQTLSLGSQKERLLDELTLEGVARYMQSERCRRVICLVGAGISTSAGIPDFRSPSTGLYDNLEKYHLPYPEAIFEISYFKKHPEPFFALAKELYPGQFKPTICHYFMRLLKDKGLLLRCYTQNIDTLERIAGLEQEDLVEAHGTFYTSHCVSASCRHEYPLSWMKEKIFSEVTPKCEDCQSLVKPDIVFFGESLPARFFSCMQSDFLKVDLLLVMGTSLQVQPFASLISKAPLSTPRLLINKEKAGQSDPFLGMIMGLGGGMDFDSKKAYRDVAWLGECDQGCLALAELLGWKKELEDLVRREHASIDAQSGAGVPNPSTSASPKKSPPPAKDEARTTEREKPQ
The test is described as follows: Inhibition of human N-terminal His-tagged SIRT2 expressed in Escherichia coli at 10 uM using p53 (Gln-Pro-Lys-Lys(Ac)) (317 to 320 residues) as substrate incubated for 3 hrs measured up to 30 mins by fluorescence assay relative to control.

Test [2] addresses T2, NAD-dependent protein deacetylase sirtuin-1 (Homo sapiens) (UniProt Q96EB6).
T2 sequence (whole entry): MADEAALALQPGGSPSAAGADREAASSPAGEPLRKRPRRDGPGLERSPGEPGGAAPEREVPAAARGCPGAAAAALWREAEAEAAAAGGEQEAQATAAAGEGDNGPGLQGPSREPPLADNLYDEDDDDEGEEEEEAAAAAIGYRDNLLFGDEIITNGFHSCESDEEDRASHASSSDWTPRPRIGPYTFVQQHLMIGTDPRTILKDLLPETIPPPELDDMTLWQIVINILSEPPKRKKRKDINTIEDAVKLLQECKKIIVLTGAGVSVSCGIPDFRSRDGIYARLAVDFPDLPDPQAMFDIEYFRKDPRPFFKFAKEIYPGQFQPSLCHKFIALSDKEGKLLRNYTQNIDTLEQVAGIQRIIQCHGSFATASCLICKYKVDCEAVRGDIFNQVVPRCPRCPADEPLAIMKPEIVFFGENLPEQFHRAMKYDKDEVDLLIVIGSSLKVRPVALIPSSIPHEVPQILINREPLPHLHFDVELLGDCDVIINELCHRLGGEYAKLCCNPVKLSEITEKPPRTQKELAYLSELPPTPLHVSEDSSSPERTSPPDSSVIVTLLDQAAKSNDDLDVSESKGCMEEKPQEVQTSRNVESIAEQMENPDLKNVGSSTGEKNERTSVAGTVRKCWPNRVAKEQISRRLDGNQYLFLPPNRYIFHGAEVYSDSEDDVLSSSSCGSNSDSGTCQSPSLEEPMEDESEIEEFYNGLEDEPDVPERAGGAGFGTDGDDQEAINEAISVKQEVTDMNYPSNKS
The test is described as follows: Inhibition of human N-terminal His-tagged SIRT1 expressed in Escherichia coli at 50 uM using p53 (Arg-His-Lys-Lys(Ac)) (379 to 382 residues) as substrate incubated for 3 hrs measured up to 30 mins by fluorescence assay relative to control.

Test [3] deals with T1, NAD-dependent protein deacetylase sirtuin-2 (Homo sapiens). Briefly: Inhibition of human N-terminal His-tagged SIRT2 expressed in Escherichia coli at 50 uM using p53 (Gln-Pro-Lys-Lys(Ac)) (317 to 320 residues) as substrate incubated for 3 hrs measured up to 30 mins by fluorescence assay relative to control.
Test [4] concerns MCF7. The test is described as follows: Growth inhibition of human MCF7 cells measured after 72 hrs by AlamarBlue assay. It is filed as functional. The following applies: MCF7, 72 h. An outline of the steps: (§1)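 MCF-7 cells in DMEM with 10% FBS were seeded at 1×10³ cells/well. After 24 h at 37°C, 5% CO₂, compound in medium was added at varying concentrations for 72 h. AlamarBlue was then added for 3 h and fluorescence read (ex 540/em 590 nm). Percent growth was calculated from the readings, and GI50 from the dose response. Three independent determinations.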

Test [5] deals with N2a. The test is described as follows: Induction of neurite outgrowth in mouse Neuro2a cells at 0.2 to 2 uM measured after 24 hrs by microscopic analysis. It is filed as functional, cell-based. An outline of the steps: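 N2a cells were plated at 1×10⁴ cells/mL in DMEM with 10% FBS, then switched to DMEM with 2% FBS for differentiation. Compound was added for 24 or 48 h and morphology scored by microscopy. A cell counted as differentiated if it had ≥1 neurite longer than twice the soma diameter; ≥100 cells were counted per condition. Triplicate experiments, mean ± SD, one-way ANOVA with Dunnett's test.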

In test [6] the test system is MCF7. The test is described as follows: Growth inhibition of human MCF7 cells at 15 uM measured after 72 hrs by AlamarBlue assay. It is filed as functional, cell-based. An outline of the steps:
as §1

The target of test [7] is T1, NAD-dependent protein deacetylase sirtuin-2 (Homo sapiens). The test is described as follows: Inhibition of SIRT2 in human MCF7 cells assessed as accumulation of acetylated-alpha tubulin at 0.1 uM measured after 24 hrs by Western blot analysis relative to alpha-tubulin. It is filed as cell-based. In outline:
(§2)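 MCF-7 cells (5×10⁵ per dish) were treated 24 h, lysed in SDS buffer and protein was quantified by BCA. Equal protein was run on 5–20% SDS-PAGE and transferred to PVDF. Blots were probed for H3K9Ac, H3, acetyl-α-tubulin and α-tubulin, then given HRP secondaries and ECL detection. Acetyl/total ratios came from blot optical density.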

Test [8] has as its target T2, NAD-dependent protein deacetylase sirtuin-1 (Homo sapiens). The test is described as follows: Inhibition of SIRT1 in human MCF7 cells assessed as H3K9Ac expression at 0.1 uM measured after 24 hrs by Western blot analysis relative to H3. It counts as cell-based. In outline:
as §2

The target in test [9] is NAD-dependent protein deacylase sirtuin-5, mitochondrial (Homo sapiens) (UniProt Q9NXA8). The test is described as follows: Inhibition of human N-terminal His-tagged SIRT5 (37 to 310 residues) expressed in Escherichia coli at 100 uM using flour de lys succinyl as substrate incubated for 3 hrs measured up to 30 mins by fluorescence assay relative to control.
Sequence of NAD-dependent protein deacylase sirtuin-5, mitochondrial (Homo sapiens) (Q9NXA8 37-310 limits assumed): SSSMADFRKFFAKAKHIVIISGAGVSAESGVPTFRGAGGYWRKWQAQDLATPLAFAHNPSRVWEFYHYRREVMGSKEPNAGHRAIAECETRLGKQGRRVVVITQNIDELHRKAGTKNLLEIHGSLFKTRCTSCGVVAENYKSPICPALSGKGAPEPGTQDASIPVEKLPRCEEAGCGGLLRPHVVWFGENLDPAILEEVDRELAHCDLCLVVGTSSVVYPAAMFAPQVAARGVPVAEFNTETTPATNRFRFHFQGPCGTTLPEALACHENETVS
In test [10] the target is T2, NAD-dependent protein deacetylase sirtuin-1 (Homo sapiens). The test is described as follows: Inhibition of human N-terminal His-tagged SIRT1 expressed in Escherichia coli at 100 uM using p53 (Arg-His-Lys-Lys(Ac)) (379 to 382 residues) as substrate incubated for 3 hrs measured up to 30 mins by fluorescence assay relative to control.
The subject of test [11] is MCF7. Briefly: Growth inhibition of human MCF7 cells at 30 uM measured after 72 hrs by AlamarBlue assay relative to control. It counts as functional. The following applies: MCF7, 72 h, read-out: GI. In outline: as §1
Test [12] has as its target T3, NAD-dependent protein deacetylase sirtuin-3, mitochondrial (Homo sapiens) (UniProt Q9NTG7).
T3 sequence (whole entry): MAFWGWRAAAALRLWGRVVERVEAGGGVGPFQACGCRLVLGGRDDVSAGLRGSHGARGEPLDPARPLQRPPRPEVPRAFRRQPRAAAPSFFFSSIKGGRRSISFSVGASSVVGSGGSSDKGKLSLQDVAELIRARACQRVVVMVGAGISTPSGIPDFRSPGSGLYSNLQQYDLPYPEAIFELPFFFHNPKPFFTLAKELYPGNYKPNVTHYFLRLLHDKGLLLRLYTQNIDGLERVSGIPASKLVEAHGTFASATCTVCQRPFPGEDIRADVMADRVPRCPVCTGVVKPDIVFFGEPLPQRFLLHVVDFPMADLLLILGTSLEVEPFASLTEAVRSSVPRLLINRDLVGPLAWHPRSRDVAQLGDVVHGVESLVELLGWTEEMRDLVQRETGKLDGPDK
Briefly: Inhibition of human N-terminal His-tagged SIRT3 (102 to 399 residues) expressed in Escherichia coli at 100 uM using p53 (Gln-Pro-Lys-Lys(Ac)) (317 to 320 residues) as substrate incubated for 3 hrs measured up to 30 mins by fluorescence assay relative to control.

Calls of active or inactive are those of the source. The rule behind the calls is not given here.

Turning to `O=C(NCCc1ccccc1)c1ccccc1Nc1cccc(OCCc2ccccc2)c1`, the inhibition in test [1] stood at 46%; in [2] it was 5%.

Take `C#CCNC(=O)c1ccccc1Nc1cccc(OCCc2ccccc2)c1`: the inhibition in test [1] turned out to be 77%; in [2] it was 12%.

As for `O=C(c1ccccc1Nc1cccc(OCCc2ccccc2)c1)N1CCOCC1`, the inhibition is 71% in test [1] and 4% in test [2].

On to `NC(=O)CNC(=O)c1ccccc1Nc1cccc(OCCc2ccccc2)c1`, for which the inhibition was found to be 85% in test [1] and 10% in test [2].

For `NC(=O)Cc1ccccc1Nc1cccc(OCCc2ccccc2)c1`, the inhibition in test [1] came to 68%; in [2], 19%.

Regarding `O=C(NC1CCCCC1)c1ccccc1Nc1cccc(OCCc2ccccc2)c1`, the inhibition worked out at 28% in [1] and 15% in test [2].

As to `CCCCCNC(=O)c1ccccc1Nc1cccc(OCCc2ccccc2)c1`, the inhibition came to 50% in [1] and 9% in test [2].

On to `CCCNC(=O)c1ccccc1Nc1cccc(OCCc2ccccc2)c1`, for which the results for the inhibition in [1] and in test [2] were 58% and 8%, respectively.

On to `COC(=O)CNC(=O)c1ccccc1Nc1cccc(OCCc2ccccc2)c1`, for which the inhibition in test [1] was 72%; in test [2], 17%.

As for `O=C(NCc1ccccc1)c1ccccc1Nc1cccc(OCCc2ccccc2)c1`, the results for the inhibition in test [1] and in test [2] were 70% and 12%, respectively.

Consider `CC(C)CCNC(=O)c1ccccc1Nc1cccc(OCCc2ccccc2)c1`, for which the values for the inhibition in test [1], in test [3] and in test [2] were 45%, 70% and 8%, respectively.

Turning to `C[C@H](NC(=O)[C@H](CCCCNC(=S)CNC(=O)c1ccccc1Nc1cccc(OCCc2ccccc2)c1)NC(=O)OCc1ccccc1)C(N)=O`, the GI50 in test [4] was 8.43 µM. In addition, in test [5], the outcome was Active.

As to `CC(C)(C)OC(=O)NCCCNC(=O)c1ccccc1Nc1cccc(OCCc2ccccc2)c1`, the inhibition in test [1] is 57%; in test [2], 4%.

Take `CC(C)(C)OC(=O)NCCCCNC(=O)CNC(=O)c1ccccc1Nc1cccc(OCCc2ccccc2)c1`: the inhibition in [1] amounted to 83%; in test [2] it was 23%.

Take `Cc1cc(C)nc(SCC(=O)Oc2cccc(Nc3ccccc3C(N)=O)c2)n1`: the inhibition in test [1] came to 26%; in [2], 7%.

`C[C@H](NC(=O)c1ccccc1Nc1cccc(OCCc2ccccc2)c1)C(N)=O`: the inhibition in test [1] was 81%; in [2] it was 15%.

As to `CC(C)(C)OC(=O)NCCCCCNC(=O)CNC(=O)c1ccccc1Nc1cccc(OCCc2ccccc2)c1`, the inhibition in test [1] is 83%; in test [2], 14%.

Turning to `CCCCCCCCCCCCCC(=S)NCCCC[C@H](NC(=O)OCc1ccccc1)C(=O)Nc1ccccc1`, the “growth inhibition (GI)” value in test [6] is “Active”. Besides, the outcome in test [5] was Active.

`O=C(Nc1ccccc1)c1ccccc1Nc1cccc(OCCc2ccccc2)c1`: the inhibition was found to be 44% in test [1] and 9% in test [2].

On to `O=C(CCCCCCC(=O)Nc1ccccc1)NO`, for which the fold change (FC) in test [7] came out at 1.61; in test [8], 1.3.

Turning to `CC(C)(C)OC(=O)NCCNC(=O)c1ccccc1Nc1cccc(OCCc2ccccc2)c1`, the inhibition in test [1] was 77%; in test [2] it was 11%.

Regarding `O=C(NCCO)c1ccccc1Nc1cccc(OCCc2ccccc2)c1`, the inhibition in test [1] was 76%; in test [2] it was 12%.

Take `CCN(CC)C(=O)c1ccccc1Nc1cccc(OCCc2ccccc2)c1`: the inhibition in test [1] amounted to 61%; in [2] it was 11%.

In the case of `NC(=O)c1ccccc1Nc1cccc(OCCc2ccccc2)c1`, the inhibition in test [9] was 8%; in [10], 17%; in test [1], 90%; in test [2], 12%; in test [12] it was 17%. Besides, in test [11], the inhibition of growth at 30 µM stood at 30%. In addition, the result in test [5] was Active.

Turning to `CONC(=O)c1ccccc1Nc1cccc(OCCc2ccccc2)c1`, the inhibition in [1] was determined as 63%; in [2], 6%.

With `O=C(NOC1CCCCO1)c1ccccc1Nc1cccc(OCCc2ccccc2)c1` (stereo not drawn), the inhibition in test [1] came to 54%; in test [2], 8%.

Regarding `CCCCNC(=O)c1ccccc1Nc1cccc(OCCc2ccccc2)c1`, the figures for the inhibition in [1] and in test [2] were 57% and 2%, respectively.

In the case of `CN(C)CCNC(=O)c1ccccc1Nc1cccc(OCCc2ccccc2)c1`, the inhibition in test [1] turned out to be 59%; in [3] it was 74%; in test [2], 18%.

For the compound `O=C(NC1CCN(Cc2ccccc2)CC1)c1ccccc1Nc1cccc(OCCc2ccccc2)c1`, the inhibition in test [1] is 56%; in [2], 8%.

`NC(=O)c1ccccc1Nc1cccc(OCCc2ccc3ccccc3c2)c1`: the inhibition in test [1] amounted to 75%; in [2] it was 7%.

Take `O=C(O)CNC(=O)c1ccccc1Nc1cccc(OCCc2ccccc2)c1`: the inhibition in [1] is 50%; in test [2] it was 8%.

Turning to `O=C(O)c1ccccc1Nc1cccc(OCCc2ccccc2)c1`, the inhibition in [1] amounted to 12%; in [2], 2.5%.

For the compound `O=C(NO)c1ccccc1Nc1cccc(OCCc2ccccc2)c1`, the figures for the inhibition in [1] and in test [2] were 68% and 13%, respectively.

These data come from ChEMBL document CHEMBL4350992, “Identification of Diketopiperazine-Containing 2-Anilinobenzamides as Potent Sirtuin 2 (SIRT2)-Selective Inhibitors Targeting the "Selectivity Pocket", Substrate-Binding Site, and NAD+-Binding Site” (J Med Chem, 2019).
